Experimental data from ChEMBL document CHEMBL1649578, “Biofilm formation and effect of caspofungin on biofilm structure of Candida species bloodstream isolates” (2009).
≈ marks a conversion by molar mass, not a printed value. Calls of active or inactive are those of the source. The calls are words filed in the database; no cut-off is given here.

Assays:
Candida parapsilosis [1] = test: Antifungal activity against Candida parapsilosis isolate CP1 biofilm assessed as viable fungal count per cm2 of silicone disk at 2 ug/ml after 48 hrs […]; format: functional
In short: (§1)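 Biofilms grown on serum-preconditioned silicone disks in RPMI 1640 for 24 h, PBS-washed, then exposed 48 h at 35°C on a rocker to caspofungin doubling dilutions spanning 0.25–128 μg/ml. Disks washed and sonicated/vortexed in PBS to release cells. Suspensions diluted in Butterfield buffer and plated on Sabouraud dextrose agar. Viable counts from three disks averaged as CFU/cm2.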

Candida albicans [2] = test: Antifungal activity against Candida albicans isolate CA4 biofilm assessed as viable fungal count per cm2 of silicone disk at 0.5 ug/ml after 48 hrs […]; format: functional; in short: as §1
Candida tropicalis [3] = test: Antifungal activity against Candida tropicalis isolate CT8 biofilm assessed as appearance of collapsed cell wall at 1 ug/ml after 48 hrs by scanning electron microscopy; format: functional, organism-based
In short: (§2)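 Silicone disks preconditioned 24 h at 37°C in heat-inactivated human serum, seeded with 1 × 10^6 CFU/ml in MOPS-buffered RPMI 1640 (pH 7.0), 1.5 h attachment at 37°C with shaking, then grown 24 h. Washed biofilms exposed to 1.0, 16 or 128 μg/ml caspofungin in RPMI 1640, 48 h at 35°C on a rocker. Untreated controls in RPMI only. Fixed in 5% glutaraldehyde/cacodylate (pH 6.2), ethanol-dehydrated, HMDS air-dried, examined by SEM. Run in triplicate.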

Candida albicans [4] = test: Antifungal activity against Candida albicans isolate CA4 biofilm assessed as appearance of collapsed blastospore at 1 ug/ml after 48 hrs by scanning electron microscopy; format: functional, organism-based; in short: as §2
Candida tropicalis [5] = test: Antifungal activity against Candida tropicalis isolate CT8 biofilm assessed as viable fungal count per cm2 of silicone disk at 0.25 ug/ml after 48 hrs […]; format: functional; in short: as §1
Candida tropicalis [6] = test: Antifungal activity against Candida tropicalis isolate CT8 planktonic cells after 48 hrs by broth microdilution method; format: functional; conditions: isolate CT8, 48 h
In short: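 CLSI broth microdilution in RPMI 1640; isolate plated on Sabouraud dextrose agar 24 h at 37°C. Drug stock in sterile saline diluted in RPMI, 16 to 0.0625 μg/ml tested. MIC read at 48 h as lowest concentration giving significant turbidity reduction versus control well.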

Candida albicans [7] = test: Antifungal activity against Candida albicans isolate CA4 biofilm assessed as viable fungal count per cm2 of silicone disk at 8 ug/ml after 48 hrs […]; format: functional; in short: as §1
Candida tropicalis [8] = test: Antifungal activity against Candida tropicalis isolate CT8 biofilm assessed as viable fungal count per cm2 of silicone disk at 0.5 ug/ml after 48 hrs […]; format: functional; in short: as §1
Candida albicans [9] = test: Antifungal activity against Candida albicans isolate CA4 biofilm after 48 hrs by XTT assay; format: functional; conditions: isolate CA4, 48 h
In short: (§3)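 Biofilms of clinical bloodstream isolates grown 24 h in RPMI 1640 (MOPS, pH 7.0) on human-serum-preconditioned silicone disks, after 1.5 h attachment at 37°C from 1 × 10^6 CFU/ml. Washed disks exposed 48 h at 35°C on rocker to 10 doubling dilutions, 0.25–128 μg/ml. XTT-menadione reduction 2 h at 37°C, A490; concentration giving 50% reduction of metabolic activity vs drug-free control; triplicate.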

Candida parapsilosis [10] = test: Antifungal activity against Candida parapsilosis isolate CP1 biofilm assessed as viable fungal count per cm2 of silicone disk at 64 ug/ml after 48 hrs […]; format: functional; in short: as §1
Candida albicans [11] = test: Antifungal activity against Candida albicans isolate CA4 biofilm assessed as assessed as decrease in preformed fungal biofilm formation at 128 ug/ml after 48 hrs by scanning electron microscopy; format: functional, organism-based; in short: as §2
Candida albicans [12] = test: Antifungal activity against Candida albicans isolate CA4 biofilm assessed as viable fungal count per cm2 of silicone disk at 0.25 ug/ml after 48 hrs […]; format: functional; in short: as §1
Candida tropicalis [13] = test: Antifungal activity against Candida tropicalis isolate CT8 biofilm assessed as viable fungal count per cm2 of silicone disk at 64 ug/ml after 48 hrs […]; format: functional; in short: as §1
Candida albicans [14] = test: Antifungal activity against Candida albicans isolate CA4 biofilm assessed as assessed as appearance of increased number of small blastospore at 128 ug/ml after 48 hrs by scanning electron microscopy; format: functional, organism-based; in short: as §2
Candida parapsilosis [15] = test: Ratio of SMIC for Candida parapsilosis isolate CP1 biofilm to MIC for Candida parapsilosis isolate CP1 planktonic cells; format: functional
Candida albicans [16] = test: Antifungal activity against Candida albicans isolate CA4 biofilm assessed as viable fungal count per cm2 of silicone disk at 4 ug/ml after 48 hrs […]; format: functional; in short: as §1
Candida tropicalis [17] = test: Antifungal activity against Candida tropicalis isolate CT8 biofilm assessed as viable fungal count per cm2 of silicone disk at 16 ug/ml after 48 hrs […]; format: functional; in short: as §1
Candida parapsilosis [18] = test: Antifungal activity against Candida parapsilosis isolate CP1 biofilm assessed as viable fungal count per cm2 of silicone disk at 0.25 ug/ml after 48 hrs […]; format: functional; in short: as §1
Candida albicans [19] = test: Antifungal activity against Candida albicans isolate CA4 biofilm assessed as viable fungal count per cm2 of silicone disk at 128 ug/ml after 48 hrs […]; format: functional; in short: as §1
Candida tropicalis [20] = test: Antifungal activity against Candida tropicalis isolate CT8 biofilm assessed as viable fungal count per cm2 of silicone disk at 128 ug/ml after 48 hrs […]; format: functional; in short: as §1
Candida parapsilosis [21] = test: Antifungal activity against Candida parapsilosis isolate CP1 biofilm assessed as viable fungal count per cm2 of silicone disk at 4 ug/ml after 48 hrs […]; format: functional; in short: as §1
Candida parapsilosis [22] = test: Antifungal activity against Candida parapsilosis isolate CP1 biofilm assessed as viable fungal count per cm2 of silicone disk at 16 ug/ml after 48 hrs […]; format: functional; in short: as §1
Candida tropicalis [23] = test: Antifungal activity against Candida tropicalis isolate CT8 biofilm assessed as change in cellular morphology at 128 ug/ml after 48 hrs by scanning electron microscopy; format: functional, organism-based; in short: as §2
Candida tropicalis [24] = test: Antifungal activity against Candida tropicalis isolate CT8 biofilm assessed as viable fungal count per cm2 of silicone disk at 2 ug/ml after 48 hrs […]; format: functional; in short: as §1
Candida tropicalis [25] = test: Ratio of SMIC for Candida tropicalis isolate CT8 biofilm to MIC for Candida tropicalis isolate CT8 planktonic cells; format: functional
Candida tropicalis [26] = test: Antifungal activity against Candida tropicalis isolate CT8 biofilm after 48 hrs by XTT assay; format: functional; conditions: isolate CT8, 48 h; in short: as §3
Candida albicans [27] = test: Antifungal activity against Candida albicans isolate CA4 biofilm assessed as viable fungal count per cm2 of silicone disk at 64 ug/ml after 48 hrs […]; format: functional; in short: as §1
Candida tropicalis [28] = test: Antifungal activity against Candida tropicalis isolate CT8 biofilm assessed as viable fungal count per cm2 of silicone disk at 1 ug/ml after 48 hrs […]; format: functional; in short: as §1
Candida tropicalis [29] = test: Antifungal activity against Candida tropicalis isolate CT8 biofilm assessed as viable fungal count per cm2 of silicone disk at 8 ug/ml after 48 hrs […]; format: functional; in short: as §1
Candida parapsilosis [30] = test: Antifungal activity against Candida parapsilosis isolate CP1 biofilm assessed as change in cellular morphology at 16 ug/ml after 48 hrs by scanning electron microscopy; format: functional, organism-based; in short: as §2
Candida parapsilosis [31] = test: Antifungal activity against Candida parapsilosis isolate CP1 biofilm assessed as change in cellular morphology at 1 ug/ml after 48 hrs by scanning electron microscopy; format: functional, organism-based; in short: as §2
Candida albicans [32] = test: Antifungal activity against Candida albicans isolate CA4 biofilm assessed as appearance of collapsed blastospore at 16 ug/ml after 48 hrs by scanning electron microscopy; format: functional, organism-based; in short: as §2
Candida albicans [33] = test: Antifungal activity against Candida albicans isolate CA4 biofilm assessed as viable fungal count per cm2 of silicone disk at 16 ug/ml after 48 hrs […]; format: functional; in short: as §1
Candida albicans [34] = test: Antifungal activity against Candida albicans isolate CA4 planktonic cells after 48 hrs by broth microdilution method; format: functional; conditions: isolate CA4, 48 h
In short: (§4)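 Isolates grown on Sabouraud dextrose agar 24 h at 37°C. MIC is the lowest concentration giving a significant turbidity reduction versus control at 48 h.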

Candida parapsilosis [35] = test: Antifungal activity against Candida parapsilosis isolate CP1 biofilm assessed as viable fungal count per cm2 of silicone disk at 32 ug/ml after 48 hrs […]; format: functional; in short: as §1
Candida parapsilosis [36] = test: Antifungal activity against Candida parapsilosis isolate CP1 biofilm after 48 hrs by XTT assay; format: functional; conditions: Lodderomyces parapsilosis, isolate CP1, 48 h
In short: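 Biofilms on serum-preconditioned silicone disks in MOPS-buffered RPMI 1640 (pH 7.0), grown 24 h, PBS-washed, then challenged 48 h at 35°C on a rocker with ten doubling caspofungin dilutions, 0.25–128 μg/ml. Metabolic activity read by XTT-menadione reduction, 2 h at 37°C, A490. SMIC taken as the concentration giving 50% reduction in metabolic activity versus drug-free control. Triplicate.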

Candida parapsilosis [37] = test: Antifungal activity against Candida parapsilosis isolate CP1 biofilm assessed as viable fungal count per cm2 of silicone disk at 128 ug/ml after 48 hrs […]; format: functional; in short: as §1
Candida albicans [38] = test: Ratio of SMIC for Candida albicans isolate CA4 biofilm to MIC for Candida albicans isolate CA4 planktonic cells; format: functional
Candida parapsilosis [39] = test: Antifungal activity against Candida parapsilosis isolate CP1 biofilm assessed as viable fungal count per cm2 of silicone disk at 8 ug/ml after 48 hrs […]; format: functional; in short: as §1
Candida tropicalis [40] = test: Antifungal activity against Candida tropicalis isolate CT8 biofilm assessed as viable fungal count per cm2 of silicone disk at 4 ug/ml after 48 hrs […]; format: functional; in short: as §1
Candida albicans [41] = test: Antifungal activity against Candida albicans isolate CA4 biofilm assessed as viable fungal count per cm2 of silicone disk at 2 ug/ml after 48 hrs […]; format: functional; in short: as §1
Candida tropicalis [42] = test: Antifungal activity against Candida tropicalis isolate CT8 biofilm assessed as viable fungal count per cm2 of silicone disk at 32 ug/ml after 48 hrs […]; format: functional; in short: as §1
Candida albicans [43] = test: Antifungal activity against Candida albicans isolate CA4 biofilm assessed as viable fungal count per cm2 of silicone disk at 1 ug/ml after 48 hrs […]; format: functional; in short: as §1
Candida tropicalis [44] = test: Antifungal activity against Candida tropicalis isolate CT8 biofilm assessed as change in cellular morphology at 16 ug/ml after 48 hrs by scanning electron microscopy; format: functional, organism-based; in short: as §2
Candida parapsilosis [45] = test: Antifungal activity against Candida parapsilosis isolate CP1 planktonic cells after 48 hrs by broth microdilution method; format: functional; conditions: Lodderomyces parapsilosis, isolate CP1, 48 h; in short: as §4
Candida parapsilosis [46] = test: Antifungal activity against Candida parapsilosis isolate CP1 biofilm assessed as viable fungal count per cm2 of silicone disk at 0.5 ug/ml after 48 hrs […]; format: functional; in short: as §1
Candida albicans [47] = test: Antifungal activity against Candida albicans isolate CA4 biofilm assessed as viable fungal count per cm2 of silicone disk at 32 ug/ml after 48 hrs […]; format: functional; in short: as §1
Candida parapsilosis [48] = test: Antifungal activity against Candida parapsilosis isolate CP1 biofilm assessed as viable fungal count per cm2 of silicone disk at 1 ug/ml after 48 hrs […]; format: functional; in short: as §1

CC[C@H](C)C[C@H](C)CCCCCCCCC(=O)N[C@H]1C[C@@H](O)[C@@H](NCCN)NC(=O)[C@@H]2[C@@H](O)CCN2C(=O)[C@H]([C@H](O)CCN)NC(=O)[C@H]([C@H](O)[C@@H](O)c2ccc(O)cc2)NC(=O)[C@@H]2C[C@@H](O)CN2C(=O)[C@H]([C@@H](C)O)NC1=O [CASPOFUNGIN]
log10cfu (Candida parapsilosis [1]): 0
log10cfu (Candida albicans [2]): 3.4
Activity (Candida tropicalis [3]): Active
Activity (Candida albicans [4]): Active
log10cfu (Candida tropicalis [5]): 6.4
MIC (Candida tropicalis [6]): 0.0625 µg/mL (≈ 0.0572 µM)
log10cfu (Candida albicans [7]): 5.6
log10cfu (Candida tropicalis [8]): 6.2
MIC (Candida albicans [9]): 0.5 µg/mL (≈ 0.457 µM)
log10cfu (Candida parapsilosis [10]): 3.6
Activity (Candida albicans [11]): Active
log10cfu (Candida albicans [12]): 4.4
log10cfu (Candida tropicalis [13]): 5
Activity (Candida albicans [14]): Active
Ratio (Candida parapsilosis [15]): 2
log10cfu (Candida albicans [16]): 5.3
log10cfu (Candida tropicalis [17]): 5.7
log10cfu (Candida parapsilosis [18]): 0
log10cfu (Candida albicans [19]): 3.5
log10cfu (Candida tropicalis [20]): 3.3
log10cfu (Candida parapsilosis [21]): 5.1
log10cfu (Candida parapsilosis [22]): 4.5
Activity (Candida tropicalis [23]): inactive
log10cfu (Candida tropicalis [24]): 5.9
Ratio (Candida tropicalis [25]): 16
MIC (Candida tropicalis [26]): 0.25 µg/mL (≈ 0.229 µM)
log10cfu (Candida albicans [27]): 4.6
log10cfu (Candida tropicalis [28]): 5.7
log10cfu (Candida tropicalis [29]): 5.7
Activity (Candida parapsilosis [30]): Active
Activity (Candida parapsilosis [31]): inactive
Activity (Candida albicans [32]): Active
log10cfu (Candida albicans [33]): 6.2
MIC (Candida albicans [34]): 0.0625 µg/mL (≈ 0.0572 µM)
log10cfu (Candida parapsilosis [35]): 4.2
MIC (Candida parapsilosis [36]): 4 µg/mL (≈ 3.66 µM)
log10cfu (Candida parapsilosis [37]): 2.7
Ratio (Candida albicans [38]): 2
log10cfu (Candida parapsilosis [39]): 5.2
log10cfu (Candida tropicalis [40]): 5.7
log10cfu (Candida albicans [41]): 4.7
log10cfu (Candida tropicalis [42]): 5.4
log10cfu (Candida albicans [43]): 3.3
Activity (Candida tropicalis [44]): Active
MIC (Candida parapsilosis [45]): 0.25 µg/mL (≈ 0.229 µM)
log10cfu (Candida parapsilosis [46]): 0
log10cfu (Candida albicans [47]): 5.6
log10cfu (Candida parapsilosis [48]): 0
